# Assay results reported in publication PMC3157688 (The FASEB Journal, 2011).
# Key:
# [1] = tested on: human APP processing in the brain of APP[V717I]-transgenic mice; test: Immunoblot of sAPPα and full-length APP in brain homogenates, first study; type: in vivo, mouse; details: 10 μg daily intranasal, administration solution 1, 3 mo; 4-mo-old male mice
# How it was run: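 Male APP[V717I] mice (FVB/N background), 1 mo old, received the test compound intranasally at 10 μg/d (1 μg/μl, 5 μl/nostril), 5 d/wk for 3 mo. Vehicle: NaCl/citric acid/disodium phosphate/benzalkonium chloride water solution. Controls (n=8) received carrier alone. Hemispheres homogenized in ice-cold 20 mM Tris-HCl pH 8.5 plus protease inhibitors, then centrifuged at 100,000 g for 1 h at 4°C. sAPPα probed with 6E10 and a 35S-labeled or peroxidase-coupled secondary.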
# [2] = tested on: brain mRNA levels of APP[V717I] transgenic mice; test: Quantitative real-time RT-PCR of brain mRNA levels; type: in vivo, mouse; details: 6-mo-old mice, 3 mo intranasal treatment; n=7/group
# [3] = tested on: APP[V717I]-transgenic mice; test: Open field activity and enriched open field; type: in vivo, mouse; details: 6-mo-old mice after 3 mo of daily intranasal treatment; data not shown
# [4] = tested on: healthy human male subjects; details: cited from earlier work
substance,measurement,setting,value
pituitary adenylate cyclase-activating polypeptide [PACAP38],expression level of full-length APP in the brain,[1],no influence
same,ADAM10 gene expression in brain (in words),[2],not caused by increased ADAM10 and ADAM17 gene expression
same,ADAM17 gene expression in brain (in words),[2],not caused by increased ADAM10 and ADAM17 gene expression
same,"activity and exploration-related parameters, difference between the tested groups",[3],no differences
same,tolerability of inhaled peptide,[4],well tolerated without systemic side-effects
